According to ChEMBL document CHEMBL4014327 (J Med Chem, 2017):
Values after ≈ are worked out from the molar mass of the structure shown. Active and inactive are the calls of the source. The rule behind the calls is not given here.

Experiments:
[1] = Apparent intrinsic clearance in human liver microsomes; assay type: ADME, microsome; settings: read-out: CLH(app)
[2] = Apparent permeability in RRCK cells from apical to basolateral side; assay type: ADME, cell-based, Canis lupus familiaris, MDCKII-LE; settings: dog, MDCK
In short: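 RRCK cell monolayer permeability assay; apparent permeability reported in cm/s.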

[3] = biological target: T1, Interleukin-1 receptor-associated kinase 4 (Homo sapiens, UniProt Q9NWZ3); test: Inhibition of IRAK4 in human PBMC assessed as reduction in R848-stimulated TNF alpha production after 3 hrs
T1 sequence (Q9NWZ3 whole entry): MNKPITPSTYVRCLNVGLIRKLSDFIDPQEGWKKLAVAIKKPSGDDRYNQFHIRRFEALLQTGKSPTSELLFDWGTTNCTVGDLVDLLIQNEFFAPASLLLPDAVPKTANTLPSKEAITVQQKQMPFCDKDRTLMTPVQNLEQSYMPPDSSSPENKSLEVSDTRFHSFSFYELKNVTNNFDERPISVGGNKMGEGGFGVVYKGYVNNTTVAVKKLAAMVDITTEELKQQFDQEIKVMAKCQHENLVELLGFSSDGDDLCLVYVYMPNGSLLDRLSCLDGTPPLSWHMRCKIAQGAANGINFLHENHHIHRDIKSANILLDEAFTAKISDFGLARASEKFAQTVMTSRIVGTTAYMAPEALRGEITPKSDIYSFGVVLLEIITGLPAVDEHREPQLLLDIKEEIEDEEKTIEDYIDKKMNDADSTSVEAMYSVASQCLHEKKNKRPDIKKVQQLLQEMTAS

[4] = biological target: T1, Interleukin-1 receptor-associated kinase 4; test: Inhibition of N-terminal His6-tagged human full length IRAK4 preincubated for 20 mins followed by biotinylated-AGAGRDKYKTLRQIR substrate addition in presence of ATP measured after 60 mins by DELFIA method
[5] = Lipophilicity, log D of compound; assay type: physicochemical; settings: octanol/water
[6] = biological target: T2, Interleukin-1 receptor-associated kinase 4 (Homo sapiens) (UniProt Q9NWZ3); settings: 909 uM
T2 sequence (whole entry): T1 sequence (Q9NWZ3 whole entry)

[7] = biological target: T2, Interleukin-1 receptor-associated kinase 4 (Homo sapiens); settings: 236 uM
[8] = biological target: Voltage-gated inwardly rectifying potassium channel KCNH2 (Homo sapiens, UniProt Q12809); test: Inhibition of human ERG
[9] = Thermodynamic solubility of compound at pH 6.5; assay type: physicochemical; settings: buffer, read-out: Therm_solubility
[10] = system: Rattus norvegicus; test: Clearance in iv dosed rat; assay type: ADME, organism-based; settings: in vivo
[11] = Half life in rat; assay type: ADME; settings: in vivo
[12] = Oral bioavailability in rat; assay type: ADME, organism-based; settings: in vivo
[13] = Fraction unbound in human plasma; assay type: ADME, cell-free
In short: (§1)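 Fraction unbound in plasma measured by equilibrium dialysis.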

[14] = Fraction unbound in rat plasma; assay type: ADME, cell-free; in short: as §1
[15] = biological target: CYP1A2 (Homo sapiens, UniProt P05177); test: Inhibition of CYP1A2 in human liver microsomes at 3 uM; assay type: ADME
[16] = biological target: CYP2C8 (Homo sapiens, UniProt P10632); test: Inhibition of CYP2C8 in human liver microsomes at 3 uM; assay type: ADME
[17] = biological target: CYP2D6 (Homo sapiens, UniProt P10635); test: Inhibition of CYP2D6 in human liver microsomes at 3 uM; assay type: ADME
[18] = biological target: CYP3A4 (Homo sapiens, UniProt P08684); test: Inhibition of CYP3A4 in human liver microsomes at 3 uM; assay type: ADME
[19] = biological target: T2, Interleukin-1 receptor-associated kinase 4 (Homo sapiens); test: Inhibition of IRAK4 in human THP1 cell lysate
[20] = system: Rattus norvegicus; test: Antiinflammatory activity in Lewis rat CIA model assessed as reduction in paw swelling at 30 mg/kg, po bid treated on day 11 post immunization for 8 days by plethysmographic method; assay type: functional, organism-based
In short: (§2)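 Female Lewis rats (about 7−9 weeks old, n = 10 per group) immunized on day 0 with bovine type II collagen in incomplete Freund's adjuvant and boosted on day 7. Oral dosing twice daily as solution or suspension in vehicle (0.5% methylcellulose, 2% Tween 80 in water), vehicle-only controls. Paw volume measured daily by plethysmograph, body weight recorded daily.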

[21] = system: Rattus norvegicus; test: Antiinflammatory activity in Lewis rat CIA model assessed as reduction in paw swelling at 100 mg/kg, po bid treated on day 11 post immunization for 8 days by plethysmographic method; assay type: functional, organism-based; in short: as §2
[22] = biological target: CYP2C9 (Homo sapiens, UniProt P11712); test: Inhibition of CYP2C9 in human liver microsomes at 3 uM; assay type: ADME
[23] = system: Rattus norvegicus; test: In vivo receptor occupancy at IRAK4 in spleen of po dosed Lewis rat CIA model measured at 1 hr postdose; assay type: functional, organism-based
[24] = system: Rattus norvegicus; test: In vivo receptor occupancy at IRAK4 in spleen of Lewis rat CIA model at 100 mg/kg, po measured at 1 hr postdose; assay type: functional
In short: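 Lewis female rats (7–9 wk, n = 10/group), immunized with bovine type II collagen/IFA on day 0 and boosted day 7. Oral dosing twice daily in therapeutic mode (started after disease onset), vehicle 0.5% methylcellulose, 2% Tween 80 in water. Spleens sampled 1 h postdose, flash frozen. Kinase occupancy measured by KiNativ profiling with an ATP-competitive probe.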

CYP1A2, sequence (P05177 whole entry): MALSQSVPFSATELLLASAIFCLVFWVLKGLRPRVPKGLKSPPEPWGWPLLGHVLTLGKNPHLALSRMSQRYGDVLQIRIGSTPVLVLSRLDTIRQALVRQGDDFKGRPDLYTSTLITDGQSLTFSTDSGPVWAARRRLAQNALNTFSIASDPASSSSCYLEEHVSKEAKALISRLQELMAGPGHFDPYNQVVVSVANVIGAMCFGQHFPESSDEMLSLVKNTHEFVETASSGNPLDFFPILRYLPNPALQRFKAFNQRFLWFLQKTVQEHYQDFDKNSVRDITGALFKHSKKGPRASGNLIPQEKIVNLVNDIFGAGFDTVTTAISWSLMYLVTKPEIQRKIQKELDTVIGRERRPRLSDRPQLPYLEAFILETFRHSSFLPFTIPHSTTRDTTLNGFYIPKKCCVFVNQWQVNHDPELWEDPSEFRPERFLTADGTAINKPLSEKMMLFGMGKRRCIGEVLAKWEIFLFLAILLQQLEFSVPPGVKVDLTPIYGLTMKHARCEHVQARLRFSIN
CYP2C9, sequence (P11712 whole entry): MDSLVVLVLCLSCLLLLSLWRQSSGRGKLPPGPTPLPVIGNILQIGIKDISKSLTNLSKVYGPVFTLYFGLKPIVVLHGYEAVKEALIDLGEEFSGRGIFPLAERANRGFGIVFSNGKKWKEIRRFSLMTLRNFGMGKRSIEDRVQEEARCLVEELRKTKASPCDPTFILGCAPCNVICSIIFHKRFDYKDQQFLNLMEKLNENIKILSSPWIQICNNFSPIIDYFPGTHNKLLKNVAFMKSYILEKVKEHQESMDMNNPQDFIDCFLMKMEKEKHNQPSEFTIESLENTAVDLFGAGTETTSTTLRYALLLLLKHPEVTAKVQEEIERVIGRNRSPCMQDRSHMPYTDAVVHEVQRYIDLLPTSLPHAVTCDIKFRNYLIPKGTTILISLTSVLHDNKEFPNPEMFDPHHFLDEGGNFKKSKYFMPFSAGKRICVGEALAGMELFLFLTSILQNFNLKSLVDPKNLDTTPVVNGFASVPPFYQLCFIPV
Voltage-gated inwardly rectifying potassium channel KCNH2, sequence (Q12809 whole entry): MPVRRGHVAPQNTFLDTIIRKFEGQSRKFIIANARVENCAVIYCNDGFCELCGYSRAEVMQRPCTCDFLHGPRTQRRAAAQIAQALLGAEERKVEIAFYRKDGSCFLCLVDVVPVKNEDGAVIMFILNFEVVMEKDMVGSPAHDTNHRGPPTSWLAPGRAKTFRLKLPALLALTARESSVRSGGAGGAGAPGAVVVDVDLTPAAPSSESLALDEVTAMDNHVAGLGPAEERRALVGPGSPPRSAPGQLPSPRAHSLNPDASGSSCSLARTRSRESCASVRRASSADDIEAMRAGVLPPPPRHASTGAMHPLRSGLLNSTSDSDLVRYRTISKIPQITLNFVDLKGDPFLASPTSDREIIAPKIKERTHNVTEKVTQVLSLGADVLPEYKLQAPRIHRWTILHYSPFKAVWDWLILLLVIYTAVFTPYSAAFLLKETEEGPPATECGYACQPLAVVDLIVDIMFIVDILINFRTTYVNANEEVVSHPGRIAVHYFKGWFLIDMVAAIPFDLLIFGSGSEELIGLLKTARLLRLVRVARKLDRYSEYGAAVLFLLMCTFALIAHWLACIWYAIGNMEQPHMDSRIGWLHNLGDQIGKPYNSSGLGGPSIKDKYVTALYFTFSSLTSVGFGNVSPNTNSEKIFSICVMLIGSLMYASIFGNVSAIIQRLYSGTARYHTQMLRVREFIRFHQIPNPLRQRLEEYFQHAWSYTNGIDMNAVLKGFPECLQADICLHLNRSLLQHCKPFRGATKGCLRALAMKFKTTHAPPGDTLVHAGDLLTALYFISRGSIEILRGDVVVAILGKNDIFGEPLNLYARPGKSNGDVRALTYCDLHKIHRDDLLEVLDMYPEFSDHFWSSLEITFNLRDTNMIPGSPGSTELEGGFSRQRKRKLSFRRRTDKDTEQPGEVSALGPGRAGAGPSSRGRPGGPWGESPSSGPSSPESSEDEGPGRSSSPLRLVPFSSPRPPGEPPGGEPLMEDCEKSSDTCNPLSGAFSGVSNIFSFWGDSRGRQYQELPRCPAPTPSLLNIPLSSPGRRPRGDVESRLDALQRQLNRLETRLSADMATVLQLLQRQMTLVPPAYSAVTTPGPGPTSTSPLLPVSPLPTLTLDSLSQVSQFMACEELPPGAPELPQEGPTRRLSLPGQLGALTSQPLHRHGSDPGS
CYP2D6, sequence (P10635 whole entry): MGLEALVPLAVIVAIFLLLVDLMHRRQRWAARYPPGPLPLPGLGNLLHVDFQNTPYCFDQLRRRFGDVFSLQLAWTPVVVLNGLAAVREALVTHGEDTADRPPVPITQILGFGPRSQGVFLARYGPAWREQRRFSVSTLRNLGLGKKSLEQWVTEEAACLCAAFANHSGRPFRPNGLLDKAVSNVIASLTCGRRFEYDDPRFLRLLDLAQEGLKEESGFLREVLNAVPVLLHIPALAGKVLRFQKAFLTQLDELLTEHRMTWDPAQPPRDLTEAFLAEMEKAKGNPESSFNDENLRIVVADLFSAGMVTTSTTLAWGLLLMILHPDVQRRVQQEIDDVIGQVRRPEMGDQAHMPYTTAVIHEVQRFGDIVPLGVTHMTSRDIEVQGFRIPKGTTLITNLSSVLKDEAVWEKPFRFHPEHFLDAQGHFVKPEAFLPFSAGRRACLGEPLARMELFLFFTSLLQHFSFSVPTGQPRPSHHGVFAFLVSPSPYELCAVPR
CYP3A4, sequence (P08684 whole entry): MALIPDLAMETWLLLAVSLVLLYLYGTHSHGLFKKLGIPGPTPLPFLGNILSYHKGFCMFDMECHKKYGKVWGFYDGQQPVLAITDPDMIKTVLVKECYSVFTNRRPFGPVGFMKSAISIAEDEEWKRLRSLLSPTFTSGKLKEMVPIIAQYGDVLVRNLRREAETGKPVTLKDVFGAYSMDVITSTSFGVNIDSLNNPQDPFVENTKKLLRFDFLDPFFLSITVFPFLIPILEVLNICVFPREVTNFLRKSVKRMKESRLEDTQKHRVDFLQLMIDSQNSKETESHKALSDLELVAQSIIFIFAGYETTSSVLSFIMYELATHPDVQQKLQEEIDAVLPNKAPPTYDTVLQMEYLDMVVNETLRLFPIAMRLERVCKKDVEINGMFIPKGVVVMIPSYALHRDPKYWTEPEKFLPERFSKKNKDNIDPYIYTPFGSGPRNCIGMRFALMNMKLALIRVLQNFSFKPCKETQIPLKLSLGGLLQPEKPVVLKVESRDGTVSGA
CYP2C8, sequence (P10632 whole entry): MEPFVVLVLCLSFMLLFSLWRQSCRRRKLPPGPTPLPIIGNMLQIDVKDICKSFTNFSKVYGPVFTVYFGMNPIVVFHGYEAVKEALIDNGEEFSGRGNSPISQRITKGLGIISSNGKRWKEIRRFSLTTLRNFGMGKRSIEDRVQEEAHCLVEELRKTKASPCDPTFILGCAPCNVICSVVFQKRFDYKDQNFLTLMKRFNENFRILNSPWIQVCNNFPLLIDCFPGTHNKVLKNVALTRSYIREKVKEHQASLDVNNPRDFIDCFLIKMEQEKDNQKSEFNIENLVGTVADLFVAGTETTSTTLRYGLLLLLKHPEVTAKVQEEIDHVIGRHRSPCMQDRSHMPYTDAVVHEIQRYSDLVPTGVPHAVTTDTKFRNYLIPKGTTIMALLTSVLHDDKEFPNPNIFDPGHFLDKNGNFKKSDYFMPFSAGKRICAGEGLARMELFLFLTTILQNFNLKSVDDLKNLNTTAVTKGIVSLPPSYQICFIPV

| Structure (SMILES) | microsomal CLint [1] [µL/min/mg] | Papp A→B [2] [×10⁻⁶ cm/s] | other results |
| --- | --- | --- | --- |
| COc1cc2c(OC[C@H]3NC(=O)[C@@H]4C[C@H]34)nccc2cc1C(N)=O | < 8 | 11.7 | – |
| COc1cc2c(OC[C@H]3NC(=O)[C@@]4(F)[C@@H]3[C@@H]4C)nccc2cc1C(N)=O | < 8 | 16.3 | – |
| COc1cc2c(OC[C@H]3NC(=O)[C@H](C)[C@H]3C)nccc2cc1C(N)=O | 32 | 13.9 | – |
| CC(C)Oc1cc2c(OC[C@H]3CCC(=O)N3)nccc2cc1C(N)=O | – | 10.5 | – |
| COC[C@@H]1CC(=O)N[C@@H]1COc1nccc2cc(C(N)=O)c(OC)cc12 | < 8 | 12.5 | IC50 [3]: 373 nM |
| COc1cc2c(OC[C@H]3NC(=O)[C@@H](C)[C@H]3C)nccc2cc1C(N)=O | 9 | 15.8 | – |
| CC(C)Oc1cc2c(-c3ccc(C#N)cc3)cccc2cc1C(N)=O | – | – | IC50 [4]: 71.9 nM |
| CC[C@@H]1CC(=O)N[C@@H]1COc1nccc2cc(C(N)=O)c(OC)cc12 | 14 | 17.9 | – |
| CC(C)Oc1cc2c(O[C@@H]3CCCNC3)nccc2cc1C(N)=O | 11 | 11.4 | IC50 [4]: 121 nM; logD [5]: 0.7; IC50 [3]: 1550 nM |
| COc1cc2c(OC[C@@H]3CCC(=O)N3)cccc2cc1C(N)=O | 13 | 14.2 | logD [5]: 1.5 |
| CC(C)Oc1ccccc1C(N)=O | – | – | IC50 [4]: 55000 nM; inhibition [6]: > 50%; inhibition [7]: > 10% |
| CCC[C@@H]1CC(=O)N[C@@H]1COc1nccc2cc(C(N)=O)c(OC)cc12 | 44 | 18.9 | IC50 [3]: 28.4 nM |
| COc1cc2c(OC[C@H]3NC(=O)C[C@H]3C)nccc2cc1C(N)=O | < 9 | 10.5 | – |
| COc1cc2c(OC[C@H]3NC(=O)[C@H](F)[C@H]3C)nccc2cc1C(N)=O | 12 | 10.4 | – |
| CC(C)Oc1cc2ccccc2cc1C(N)=O | – | – | IC50 [4]: 2090 nM |
| CCOc1cc2c(OC[C@@H]3CCC(=O)N3)nccc2cc1C(N)=O | 9 | 10.6 | – |
| CC(C)Oc1cc2c(OC[C@@H]3CCC(=O)N3)nccc2cc1C(N)=O | 10 | 10.7 | IC50 [8]: > 30000 nM; solubility thermodynamic [9]: 78 µM (≈ 26.8 µg/mL); clearance [10]: 23 mL/min/kg; half-life [11]: 1.2 h; bioavailability [12]: 57%; fraction unbound [13]: 0.29; fraction unbound [14]: 0.21; inhibition at 3 µM [15]: < 10%; inhibition at 3 µM [16]: < 10%; inhibition at 3 µM [17]: < 10%; inhibition at 3 µM [18]: < 10%; inhibition [19]: Active; Activity [20]: Active; Activity [21]: Active; inhibition at 3 µM [22]: 13.6%; Occ [23]: Dose-dependent effect; Occ [24]: 80% |
| CC[C@H]1[C@@H](COc2nccc3cc(C(N)=O)c(OC)cc23)NC(=O)[C@@H]1F | 15 | 14.2 | – |
| COc1cc2c(OC[C@@H]3CCC(=O)N3)ccnc2cc1C(N)=O | < 8 | 5.8 | – |
| COc1cc2c(OC[C@@H]3CCC(=O)N3)nccc2cc1C(N)=O | 9 | 9.9 | logD [5]: 0.9; clearance [10]: 35 mL/min/kg; half-life [11]: 1 h; bioavailability [12]: 44% |
| COc1cc2c(OC[C@H]3NC(=O)[C@@H]4[C@@H](C)[C@@H]43)nccc2cc1C(N)=O | < 8 | 13.5 | – |
| CC(C)Oc1cc2c(O[C@@H]3CCCNC3)ccnc2cc1C(N)=O | – | 2.8 | IC50 [4]: 146 nM; logD [5]: 0.4 |
| COc1cc2c(OC[C@H]3NC(=O)[C@@H](F)[C@H]3C)nccc2cc1C(N)=O | < 9 | 9.9 | – |
